Laboratory results taken from ChEMBL document CHEMBL2311355, “A class of 5-nitro-2-furancarboxylamides with potent trypanocidal activity against Trypanosoma brucei in vitro” (J Med Chem, 2013).

Legend:
[1] = system: Trypanosoma brucei rhodesiense; assay: Trypanocidal activity against Trypanosoma brucei rhodesiense Z310 after 72 hrs by Alamar blue assay; type: functional, organism-based; settings: Z310, 72 h
Method in brief: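 T. b. rhodesiense strain Z310 cultured at 37°C in HMI9 with 10% fetal calf serum, without G418, and exposed to compounds for 72 h. Alamar Blue viability read-out. Four replicates; EC50 ± standard deviation from curve fitting.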

[2] = system: Trypanosoma brucei brucei; assay: Trypanocidal activity against bloodstream form of Trypanosoma brucei brucei 427 after 72 hrs by Alamar blue assay; type: functional, organism-based; settings: Trypanosoma brucei, 427, 72 h
Method in brief: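 Bloodstream-form T. b. brucei strain 427 grown at 37°C in HMI9 with 10% fetal calf serum and 2.5 µg ml-1 G418, exposed to serially diluted compounds for 72 h. Viability read by Alamar Blue. Four replicates; EC50 ± standard deviation and slope factor from curve fitting.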

[3] = Selectivity index, ratio of EC50 for human HeLa cells to EC50 for bloodstream form of Trypanosoma brucei brucei 427; type: toxicity, cell-based; settings: read-out: Ratio EC50
[4] = system: HeLa; assay: Cytotoxicity against human HeLa cells after 65 hrs by Alamar blue assay; type: cell-based
[5] = system: Trypanosoma brucei brucei; assay: Ratio of nifurtimox EC50 to compound EC50 for bloodstream form of wild type Trypanosoma brucei brucei 427; type: functional
[6] = system: Trypanosoma brucei; assay: Trypanocidal activity against bloodstream form of nifurtimox-resistant Trypanosoma brucei after 72 hrs by Alamar blue assay; type: functional, organism-based
[7] = system: Trypanosoma brucei; assay: Trypanocidal activity against bloodstream form of N-(4-(allyloxy)-3-(trifluoromethyl)phenyl)-5-nitrofuran-2-carboxamide-resistant Trypanosoma brucei after 72 hrs by Alamar blue assay; type: functional, organism-based
[8] = Selectivity ratio of EC50 for bloodstream form of N-(4-(allyloxy)-3-(trifluoromethyl)phenyl)-5-nitrofuran-2-carboxamide-resistant Trypanosoma brucei to EC50 for bloodstream form of wild type Trypanosoma brucei brucei 427; type: functional
[9] = Selectivity ratio of EC50 for bloodstream form of nifurtimox-resistant Trypanosoma brucei to EC50 for bloodstream form of wild type Trypanosoma brucei brucei 427; type: functional
[10] = system: Trypanosoma brucei; assay: Antitrypanosomal activity against trypomastigote form of Trypanosoma brucei; type: functional, organism-based
Method in brief: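 Bloodstream-form T. b. brucei strain 427 grown at 37°C in HMI9 with 10% fetal calf serum and 2.5 μg ml-1 G418; viability read by Alamar Blue after 72 h compound exposure. Four replicates, EC50 ± standard deviation and slope factor from curve fitting.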

Compound | EC50 [2] [µM] | selectivity ratio [3] | EC50 [4] [µM] | further results
O=C(Nc1ccc(C(F)(F)F)cc1)c1ccc([N+](=O)[O-])o1 | 0.126 | > 158 | > 20 | EC50 [1]: 0.159 µM
CCOC(=O)c1ccsc1NC(=O)c1ccc([N+](=O)[O-])o1 | 0.0723 | > 278 | > 20 | 
CCNC(=O)c1cc(CC)sc1NC(=O)c1ccc([N+](=O)[O-])o1 | 0.147 | > 136 | > 20 | EC50 [1]: 0.202 µM
C=CCOc1ccc(N(CC=C)C(=O)c2ccc([N+](=O)[O-])o2)cc1C(F)(F)F | 2.2 | > 9 | > 20 | 
O=C(NCc1ccccc1)c1ccc([N+](=O)[O-])o1 | 0.0273 | > 732 | > 20 | 
CCc1cc(C(=O)OC)c(NC(=O)c2ccc([N+](=O)[O-])o2)s1 | 0.021 | > 950 | > 20 | 
CCOC(=O)c1cc(CC)sc1NC(=O)c1ccco1 | > 20 |  | > 20 | 
CCc1cc(C(=O)NCCO)c(NC(=O)c2ccc([N+](=O)[O-])o2)s1 | 0.0796 | > 253 | > 20 | 
O=C(Nc1cccs1)c1ccc([N+](=O)[O-])o1 | 0.0626 | > 322 | > 20 | 
CCCCc1cc(C(=O)OCC)c(NC(=O)c2ccc([N+](=O)[O-])o2)s1 | 0.125 | > 160 | > 20 | 
O=C(NCc1ccccn1)c1ccc([N+](=O)[O-])o1 | 0.291 | > 68 | > 20 | 
O=[N+]([O-])c1ccc(CNc2ccccc2)o1 | 113 |  | > 20 | 
O=C(NC1CCCCC1)c1ccc([N+](=O)[O-])o1 | 0.231 | > 86 | > 20 | 
O=C(Nc1ccccc1)c1ccc([N+](=O)[O-])o1 | 0.0281 | > 710 | > 20 | 
COc1ccc(NC(=O)c2ccc([N+](=O)[O-])o2)cc1C | 0.038 | > 525 | > 20 | 
CCc1cc(C(N)=O)c(NC(=O)c2ccccc2[N+](=O)[O-])s1 | 26.1 |  | > 20 | 
CCCCNC(=O)c1cc(CC)sc1NC(=O)c1ccc([N+](=O)[O-])o1 | 0.336 | > 60 | > 20 | 
C=CCOc1ccc(NC(=O)c2ccc([N+](=O)[O-])o2)cc1C(F)(F)F | 0.0024 | > 8330 | > 20 | EC50 [1]: 0.0029 µM; Ratio EC50 [5]: 1000; EC50 [6]: 0.0078 µM; EC50 [7]: 0.0293 µM; Ratio EC50 [8]: 14; Ratio EC50 [9]: 3
CCc1cc(C(N)=O)c(NC(=O)c2n[nH]cc2[N+](=O)[O-])s1 | > 300 |  | > 20 | 
CC1CS(=O)(=O)CCN1/N=C/c1ccc([N+](=O)[O-])o1 (stereo not given) [NIFURTIMOX] |  | 38 | 91.2 | EC50 [1]: 1.71 µM; EC50 [7]: 7.3 µM; Ratio EC50 [8]: 3
CCc1cc(C(=O)O)c(NC(=O)c2ccc([N+](=O)[O-])o2)s1 | 0.959 |  | > 20 | 
CCc1cc(C(N)=O)c(N)s1 | 32.6 |  | > 20 | 
CCc1cc(C(N)=O)c(NC(=O)c2cccc([N+](=O)[O-])c2)s1 | 2.6 | > 8 | > 20 | 
Nc1nc(N)nc(Nc2ccc([As]3SCC(CO)S3)cc2)n1 (stereo not given) [MELARSOPROL] |  |  |  | EC50 [1]: 0.0078 µM

Compound | EC50 [2] [µM] | selectivity ratio [3] | EC50 [4] [µM] | further results
COc1cccc(NC(=O)c2ccc([N+](=O)[O-])o2)c1 | 0.0586 | > 345 | > 20 | 
CCc1cc(C(N)=O)c(NC(=O)c2ccc([N+](=O)[O-])o2)s1 | 0.0173 | > 1160 | > 20 | EC50 [1]: 0.0231 µM
O=C(Nc1ccc(O)cc1)c1ccc([N+](=O)[O-])o1 | 0.394 | > 50 | > 20 | 
Cc1csc(N)c1C(N)=O | 65.1 |  | > 20 | 
COc1ccc(NC(=O)c2ccc([N+](=O)[O-])o2)cc1 | 0.0765 | > 261 | > 20 | 
COc1cc(NC(=O)c2ccc([N+](=O)[O-])o2)cc(C(F)(F)F)c1 | 0.0266 | > 752 | > 20 | 
O=C(NCc1cccc(C(F)(F)F)c1)c1ccc([N+](=O)[O-])o1 | 0.0174 | > 1150 | > 20 | 
C=CCOc1ccc(NC(=O)c2ccc([N+](=O)[O-])o2)cc1 | 0.00773 | > 258 | > 20 | 
COC(=O)c1ccc([N+](=O)[O-])o1 | 67 |  | > 20 | 
CCc1cc(C(N)=O)c(NCc2ccc([N+](=O)[O-])o2)s1 | 5.3 | > 4 | > 20 | 
COC(=O)c1ccc(NC(=O)c2ccc([N+](=O)[O-])o2)cc1 | 0.68 | > 29 | > 20 | 
O=C(Nc1ccc(Cl)cc1)c1ccc([N+](=O)[O-])o1 | 0.412 | > 48 | > 20 | 
O=C(Nc1cccc(Br)c1)c1ccc([N+](=O)[O-])o1 | 0.104 | > 192 | > 20 | 
O=C(Nc1cccc(C(F)(F)F)c1)c1ccc([N+](=O)[O-])o1 | 0.00469 | > 4450 | > 20 | EC50 [1]: 0.0094 µM
O=C(NNC(=O)c1ccc([N+](=O)[O-])o1)c1ccc2ccccc2c1 |  |  |  | EC50 [10]: 0.13 µM
CCc1cc(C(N)=O)c(NC(=O)c2ccc([N+](=O)[O-])cc2)s1 | > 20 |  | > 20 | 
N=C(N)c1ccc(OCCCCCOc2ccc(C(=N)N)cc2)cc1 [PENTAMIDINE] |  |  |  | EC50 [7]: 0.0011 µM; Ratio EC50 [9]: 2
O=C(Nc1cc(C(F)(F)F)cc(C(F)(F)F)c1)c1ccc([N+](=O)[O-])o1 | 0.128 | > 78 | > 10 | 
O=C(Nc1ccccc1)c1ccco1 | > 20 |  | > 20 | 
COc1ccc(NC(=O)c2ccc([N+](=O)[O-])o2)cc1C(F)(F)F | 0.0078 | > 2560 | > 20 | 
CCOC(=O)c1cc(CC)sc1NC(=O)c1ccc([N+](=O)[O-])o1 | 0.0313 | > 640 | > 20 | EC50 [1]: 0.0442 µM; Ratio EC50 [5]: 100
CCCCOC(=O)c1cc(CC)sc1NC(=O)c1ccc([N+](=O)[O-])o1 | 0.0326 | > 625 | > 20 | 
O=C(Nc1ccc(O)c(C(F)(F)F)c1)c1ccc([N+](=O)[O-])o1 | 2.2 | > 9 | > 20 | 
